Values joined by “and” are separate entries in the source; they are usually repeats but may differ in a detail not shown here. Equal values may be shown once.
System: U2OS
Assay: Multiplex assay against U2OS
Format: toxicity, cell-based
Conditions: human
Procedure, shortened: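 Four dyes were applied at seeding to live cells: Hoechst33342, BioTracker Green Microtubule Cytoskeleton Dye, MitoTracker Red and Annexin V Alexa Fluor 680. Imaging after compound addition used a CQ1 microscope at 37°C and 5% CO2. CellPathfinder machine-learning gating then sorted cells into Hoechst high-intensity objects or normal cells, normal cells into healthy, pyknosed or fragmented nuclei, and pyknosed cells into mitotic or apoptotic, with tubulin, mitochondrial-mass and membrane-permeability phenotypes given as per cents of healthy-nucleus cells.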

[1] = 12 h, 1 µM, compound concentration 1 uM
[2] = 12 h, 10 µM, compound concentration 10 uM
[3] = 24 h, 1 µM, compound concentration 1 uM
[4] = 24 h, 10 µM, compound concentration 10 uM
[5] = 48 h, 1 µM, compound concentration 1 uM
[6] = 48 h, 10 µM, compound concentration 10 uM

## CC(C)(C)c1ccc(CSc2cnn(C(C)(C)C)c(=O)c2Cl)cc1 [PYRIDABEN]
[1]
  Population Apoptotic (%): 79% and 63%
  Population Fragmented Nuclei (%): 28% and 11%
  Population Healthy Nuclei (%): 61% and 81%
  Population Hoechst High Intensity Objects (%): 3% and 0%
  Population Membrane Permeable-Phenotype (%): 3% and 4%
  Population Mitochondria Different-Phenotype (%): 1%
  Population Mitotic Cells (%): 20% and 36%
  Population Normal (%): 97% and 99%
  Population Pyknosed Nuclei (%): 9% and 7%
  Population Tubulin-Different-Phenotype (%): 2% and 3%
  Total Cell Count: 267 and 152
[2]
  Population Apoptotic (%): 83% and 87%
  Population Fragmented Nuclei (%): 28% and 15%
  Population Healthy Nuclei (%): 57% and 73%
  Population Hoechst High Intensity Objects (%): 1% and 0%
  Population Membrane Permeable-Phenotype (%): 5%
  Population Mitochondria Different-Phenotype (%): 5% and 2%
  Population Mitotic Cells (%): 16% and 12%
  Population Normal (%): 98% and 100%
  Population Pyknosed Nuclei (%): 14% and 11%
  Population Tubulin-Different-Phenotype (%): 3% and 2%
  Total Cell Count: 209 and 141
[3]
  Population Apoptotic (%): 83% and 100%
  Population Fragmented Nuclei (%): 28% and 19%
  Population Healthy Nuclei (%): 58% and 75%
  Population Hoechst High Intensity Objects (%): 1% and 2%
  Population Membrane Permeable-Phenotype (%): 4% and 3%
  Population Mitochondria Different-Phenotype (%): 1%
  Population Mitotic Cells (%): 16% and 0%
  Population Normal (%): 98% and 97%
  Population Pyknosed Nuclei (%): 13% and 5%
  Population Tubulin-Different-Phenotype (%): 1%
  Total Cell Count: 286 and 186
[4]
  Population Apoptotic (%): 80%
  Population Fragmented Nuclei (%): 22% and 19%
  Population Healthy Nuclei (%): 61% and 68%
  Population Hoechst High Intensity Objects (%): 2% and 1%
  Population Membrane Permeable-Phenotype (%): 8% and 6%
  Population Mitochondria Different-Phenotype (%): 3% and 1%
  Population Mitotic Cells (%): 19% and 20%
  Population Normal (%): 97% and 98%
  Population Pyknosed Nuclei (%): 15% and 12%
  Population Tubulin-Different-Phenotype (%): 6% and 2%
  Total Cell Count: 234 and 167
[5]
  Population Apoptotic (%): 76% and 84%
  Population Fragmented Nuclei (%): 26% and 19%
  Population Healthy Nuclei (%): 63% and 70%
  Population Hoechst High Intensity Objects (%): 3% and 6%
  Population Membrane Permeable-Phenotype (%): 6% and 5%
  Population Mitochondria Different-Phenotype (%): 3%
  Population Mitotic Cells (%): 23% and 15%
  Population Normal (%): 96% and 93%
  Population Pyknosed Nuclei (%): 9%
  Population Tubulin-Different-Phenotype (%): 3% and 2%
  Total Cell Count: 361 and 212
[6]
  Population Apoptotic (%): 90% and 95%
  Population Fragmented Nuclei (%): 20% and 16%
  Population Healthy Nuclei (%): 64% and 70%
  Population Hoechst High Intensity Objects (%): 4% and 3%
  Population Membrane Permeable-Phenotype (%): 9% and 5%
  Population Mitochondria Different-Phenotype (%): 4% and 6%
  Population Mitotic Cells (%): 10% and 4%
  Population Normal (%): 95% and 96%
  Population Pyknosed Nuclei (%): 14% and 13%
  Population Tubulin-Different-Phenotype (%): 6% and 4%
  Total Cell Count: 280 and 191
